pEC50: −log10 of the molar value.
What was measured:
SK-BR-3 [1] = assay: Cytotoxicity against human SK-BR-3 cells after 72 hrs by SRB assay; type: functional; details: SK-BR-3, 72 h, read-out: ED50 (the source's name)
How it was run: (§1)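 Cells grown in RPMI-1640 with 10% FBS, penicillin, streptomycin and amphotericin B at 37 °C, 5% CO2, then trypsinized and seeded in 96-well plates. Compounds were added from DMSO-diluted stock and incubated 72 h after attachment. Cells were TCA-fixed, stained with 0.4% SRB and read at 515 nm. ED50 is the concentration halving net protein increase, averaged from at least two independent determinations with SEM.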

KB = assay: Cytotoxicity against human KB after 72 hrs by SRB assay; type: functional; details: read-out: ED50 (the source's name); how it was run: as §1
DU-145 = assay: Cytotoxicity against human DU145 after 72 hrs by SRB assay; type: functional; details: DU-145, 72 h, read-out: ED50 (the source's name)
[2] = Cytotoxicity against human vincristine-resistant KBVIN after 72 hrs by SRB assay; type: functional; details: read-out: ED50 (the source's name); how it was run: as §1
MDA-MB-231 = assay: Cytotoxicity against human MDA-MB-231 after 72 hrs by SRB assay; type: functional; details: MDA-MB-231, 72 h, read-out: ED50 (the source's name); how it was run: as §1
ZR-75-1 [3] = assay: Cytotoxicity against human ZR-75-1 after 72 hrs by SRB assay; type: functional; details: ZR-75-1, 72 h, read-out: ED50 (the source's name); how it was run: as §1
A549 = assay: Cytotoxicity against human A549 after 72 hrs by SRB assay; type: functional; details: A549, 72 h, read-out: ED50 (the source's name); how it was run: as §1
ZR-75-1 [4] = assay: Selectivity ratio of ED50 for human ZR-75-1 cell to ED50 for human SK-BR-3 cells; type: functional
How it was run: (§2)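 Ratio of the ED50 in the stated line to the ED50 in SK-BR-3. Each ED50 came from the 72 h SRB protein-stain assay in RPMI-1640/10% FBS-grown cells, as the concentration halving net protein increase, averaged over at least two independent determinations.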

SK-BR-3 [5] = assay: Selectivity ratio of ED50 for human KB cell to ED50 for human SK-BR-3 cells; type: functional; how it was run: as §2
SK-BR-3 [6] = assay: Selectivity ratio of ED50 for human vincristine-resistant KBVIN cell to ED50 for human SK-BR-3 cells; type: functional; how it was run: as §2
SK-BR-3 [7] = assay: Selectivity ratio of ED50 for human MDA-MB-231 cell to ED50 for human SK-BR-3 cells; type: functional; how it was run: as §2
SK-BR-3 [8] = assay: Selectivity ratio of ED50 for human DU145 cell to ED50 for human SK-BR-3 cells; type: functional
SK-BR-3 [9] = assay: Selectivity ratio of ED50 for human A549 cell to ED50 for human SK-BR-3 cells; type: functional; how it was run: as §2
[10] = Cytotoxicity against human 184A1 after 72 hrs by MTT assay; type: cell-based; details: 184A1 cells, read-out: ED50
How it was run: (§3)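 MTT read-out: 5000 cells/well were seeded in 96-well plates in recommended growth medium and incubated overnight. Drug in DMSO was added, with 72 h at 37 °C in 5% CO2. MTT reagent was then added for 2 h, and formazan was read as optical density at 570. Data are mean and SD of replicates from a single experiment.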

SK-BR-3 [11] = assay: Cytotoxicity against human SK-BR-3 cells after 72 hrs by MTT assay; type: functional; details: SK-BR-3, 72 h, read-out: ED50 (the source's name); how it was run: as §3
[12] = Cytotoxicity against human MCF10A after 72 hrs by MTT assay; type: cell-based, MCF-10A; details: MCF10A cells, read-out: ED50; how it was run: as §3

SMILES | pEC50 (SK-BR-3 [1]) | pEC50 (DU-145) | pEC50 [2] | pEC50 (MDA-MB-231) | pEC50 (ZR-75-1 [3]) | pEC50 (A549) | also measured
Cc1ccc(-c2cc3occ(C)c3c(=O)o2)cc1C | 4.84 |  |  |  |  |  | 
CCc1coc2cc(-c3cc(OC)cc(OC)c3)oc(=O)c12 | 4.26 |  |  |  |  |  | 
Cc1cc(C)cc(-c2cc3occ(C)c3c(=O)o2)c1 | 4.65 |  |  |  |  |  | 
Cc1coc2cc(-c3cccc(O)c3O)oc(=O)c12 | 4.47 |  |  |  |  |  | 
COc1cc(OC)cc(-c2cc3occ(C)c3c(=S)o2)c1 | < 4.18 |  |  |  |  |  | 
Cc1coc2cc(-c3ccc(F)cc3)oc(=O)c12 | 4.72 |  |  |  |  |  | 
Cc1coc2cc(-c3ccccc3)oc(=O)c12 | 4.81 |  |  |  |  |  | 
Cc1coc2cc(-c3cccc(O)c3)oc(=O)c12 | 5.79 | 4.08 | 4.22 | < 4.38 | 6.05 | 4.16 | pEC50 (KB): 4.19
COc1cc(OC)cc(-c2cc3oc(C)c(C)c3c(=O)o2)c1 | < 4.18 |  |  |  |  |  | 
Cc1coc2cc(-c3ccc(O)cc3)oc(=O)c12 | 4.44 |  |  |  |  |  | 
Cc1coc2cc(-c3cccc(F)c3)oc(=O)c12 | 4.69 |  |  |  |  |  | 
COc1ccc(-c2cc3occ(C)c3c(=O)o2)cc1 | < 4.11 |  |  |  |  |  | 
Cc1cccc(-c2cc3occ(C)c3c(=O)o2)c1 | 5.82 | 4.61 | 4.40 | < 4.08 | 5.20 | 4.27 | pEC50 (KB): 4.36
Cc1ccc(-c2cc3occ(C)c3c(=O)o2)cc1 | < 4.08 |  |  |  |  |  | 
COc1cc(-c2cc3occ(C)c3c(=O)o2)cc(OC)c1OC | 6.36 | < 4.20 | < 4.20 | < 4.50 | 4.54 | 4.20 | Ratio ED50 (ZR-75-1 [4]): 66; Ratio ED50 (SK-BR-3 [5]): 100; Ratio ED50 (SK-BR-3 [6]): 100; Ratio ED50 (SK-BR-3 [7]): 100; Ratio ED50 (SK-BR-3 [8]): 100; Ratio ED50 (SK-BR-3 [9]): 100
COc1cccc(-c2cc3occ(C)c3c(=O)o2)c1OC | 4.19 |  |  |  |  |  | 
Cc1coc2cc(-c3cc(O)cc(O)c3)oc(=O)c12 | 4.42 |  |  |  |  |  | 
CCOc1cccc(-c2cc3occ(C)c3c(=O)o2)c1 | 6.17 | 4.13 | < 4.13 | < 4.43 | 5.66 | 4.24 | pEC50 (KB): 4.19
COc1cccc(-c2cc3occ(C)c3c(=O)o2)c1 | 5.59 | < 4.11 | 4.15 | < 4.41 | 5.26 | 4.24 | 
COc1cc(OC)cc(-c2cc3occ(C)c3c(=O)o2)c1 | 6.55 | 4.18 | < 4.16 | < 4.16 | 4.51 | < 4.16 | CC50 at 72 h [10]: 16.8 µM; Ratio ED50 (ZR-75-1 [4]): 100; Ratio ED50 (SK-BR-3 [5]): 100; Ratio ED50 (SK-BR-3 [6]): 100; Ratio ED50 (SK-BR-3 [7]): 100; pEC50 (SK-BR-3 [11]): 6.00; CC50 at 72 h [12]: > 35 µM; Ratio ED50 (SK-BR-3 [8]): 100; Ratio ED50 (SK-BR-3 [9]): 100
Cc1coc2cc(-c3ccc(O)c(O)c3)oc(=O)c12 | 6.33 | 4.59 | 4.63 | 4.64 | 5.92 | 4.71 | pEC50 (KB): 4.69
COc1ccc(-c2cc3occ(C)c3c(=O)o2)cc1OC | < 4.16 |  |  |  |  |  | 
Cc1cccc2c1ccc1c3occ(C)c3c(=O)oc21 | 6.02 |  | < 4.12 |  | 6.05 |  | 
